Measured values reported in article PMC3306454 (ACS Chemical Biology, 2012).
“And” between values parts separate entries of the source, which are not always exact repeats. Equal entries are not always repeated. “Also recorded” adds a separate entry of the source.

What was measured:
[1] = tested on: RNA 1×1 nucleotide internal loops and fully paired RNA; test: Competition dialysis, binding selectivity; conditions: 1 µM ligand, 1.6 µM RNA, 24 h
In short: (§1)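 RNAs were run-off transcribed, carried internal loops in a GNRA-hairpin cassette with a fully paired control, and were PAGE-purified. They were folded by heating at 60 °C for 5 min, then slow cooling. Dialysis units with 1.6 μM RNA stood against 1 μM ligand in buffer (8 mM NaH2PO4, 185 mM NaCl, 1 mM EDTA, pH 7.2), stirred 200 rpm, 24 h, 20–22 °C. SDS was added (1% final); Ct was measured spectrophotometrically; Cb = Ct − Cf.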

r(CAG)12-MBNL1 complex = test: TR-FRET assay, disruption of the r; format: biochemical
[2] = tested on: SK-N-MC neuroblastoma cells stably expressing r(CAG)74; test: RT-PCR splicing assay in neuroblastoma; format: cell-based, Human
In short: (§2)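 Fibroblasts were grown in MEM with 10% FBS and nonessential amino acids. SK-N-MC cells, with or without stable r(CAG)74, were grown in DMEM with 10% FBS. At ~60% confluence they received test compound at 50–300 μM final (water for untreated) for 48 h. ~1 μg total RNA was reverse transcribed with random primers, followed by RT-PCR, 2% agarose and ethidium staining. Normal isoform fraction was the normal band over total; ≥6 experiments, two-tailed t test versus untreated.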

[3] = tested on: HD fibroblasts and neuroblastoma cellular models; test: Cell morphology; format: cell-based, Human; conditions: for Toxicity as assessed by cell morphology: initial screen, 100 µM, both cellular models
In short: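 HD patient fibroblasts (r(CAG)69) and SK-N-MC neuroblastoma cells stably expressing r(CAG)74 were grown to ~60% confluence. Fresh medium with test compound was added: 100 μM for the screen, 50–300 μM for the dose series, water for untreated. Cells were kept 48 h, and microscopic images of cell morphology served as the toxicity estimate.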

[4] = tested on: normal neuroblastoma cell line / control cell lines that do not express r(CAG)exp; test: RT-PCR splicing assay in control cell lines; format: cell-based, Human
In short: as §2

[5] = tested on: RNA displaying 5’CAG/3’GAC motif; test: Optical melting experiments; format: binding; conditions: for ΔTm (1 equiv.): one equivalent of ligand; for ΔTm (2 equiv.): two equivalents of ligand
In short: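 RNA in Affinity Buffer was denatured at 90 °C and cooled to 15 °C, with ligand at 1 or 2 equivalents. Absorbance at 260 nm was recorded against temperature at 1 °C/min. Tm was calculated as ΔH°×1000/ΔS° − 273.15.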

[6] = tested on: HD patient-derived fibroblasts expressing r(CAG)69; test: RT-PCR splicing assay in HD fibroblasts; format: cell-based, Human; conditions: for Effect on ATP2A1 splicing: initial screen, 100 µM, both cellular models
In short: as §2

[7] = tested on: nuclear r(CAG)exp foci in HD-derived fibroblasts; test: FISH of nuclear r; format: cell-based, Human
In short: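 Fibroblasts (HD line GM04281: r(CAG)17 and r(CAG)69 HTT alleles) at ~60% confluence were given test compound at 50−300 μM final, or water, for 48 h. Cells were fixed in 4% PFA/PBS at 4 °C, prehybridized (30% formamide, 2X SSC, 10 min), and hybridized with a 5′-Cy3, LNA-modified (CTG)6-CA probe. Washes were at 45 °C then 37 °C, and foci were imaged by fluorescence microscopy.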

RNA 5’CAG/3’GCC = test: Competition dialysis; format: binding; conditions: bound ligand relative to amount of RNA target
In short: as §1

[8] = tested on: RNA containing 5’CGG/3’GGC; test: Fluorescence anisotropy direct binding assay
In short: (§3)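 RNA was titrated into 50 nM fluorescent test compound in Affinity Buffer (20 mM HEPES pH 7.5, 5 mM KCl, 150 mM NaCl, 1 mM MgCl2), equilibrating 5 min between additions. Anisotropy was read at ex 368 / em 500 nm and plotted against RNA concentration. Kd came from a quadratic binding equation fit.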

RNA 5’CCG/3’GCG = test: Fluorescence anisotropy direct binding assay
In short: as §3

RNA 5’CAG/3’GAC = test: Competition dialysis; format: binding; conditions: bound ligand relative to amount of RNA target
In short: as §1

[9] = target: RNA containing the 5’CAG/3’GAC motif; test: Fluorescence anisotropy direct binding assay; conditions: read-out: Dissociation constant, 5’CAG/3’GAC
In short: as §3

[10] = tested on: RNA containing 5’CUG/3’GUC; test: Fluorescence anisotropy direct binding assay
In short: as §3

[11] = target: RNA 5’CAG/3’GUC (fully paired RNA); test: Fluorescence anisotropy direct binding assay; conditions: read-out: Dissociation constant, 5’CAG/3’GUC
In short: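 The RNA was made by run-off transcription and PAGE-purified, then folded by heating at 60 °C. Anisotropy was read at ex 368 nm and em 500 nm. Kd came from a quadratic binding fit of anisotropy versus RNA concentration.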

[12] = neuroblastoma cells expressing r(CAG)74, 48 h

COc1ccc2nc3cc(Cl)ccc3c(N)c2c1 [ACMA, 9-amino-6-chloro-2-methoxy acridine]
Binding preference among RNAs [1]: binds preferentially to the fully paired RNA and the RNA displaying 5’CCG/3’GCC

CN(C)c1ccc2cc3ccc(N(C)C)cc3nc2c1 [AO, Acridine Orange]
Binding preference among RNAs [1]: little preference for binding to a fully paired RNA or any of the RNAs with 1×1 nucleotide internal loops

N=C(N)Nc1ccc(OC(=O)c2ccc(NC(=N)N)cc2)cc1 [Compound D6, 4-guanidinophenyl 4-guanidinobenzoate]
Fold more potent than the other compounds studied (r(CAG)12-MBNL1 complex; TR-FRET IC50): at least 20 fold | IC50 (r(CAG)12-MBNL1 complex; pre-formed r(CAG)12-MBNL1 complex, TR-FRET): 3000 nM | Effect on MAPT pre-mRNA splicing ([2]; neuroblastoma cell line expressing 74 r(CAG) repeats): slightly worsens the splicing of the MAPT pre-mRNA toward the DM-like phenotype | Concentration giving statistically significant improvement of ATP2A1 splicing [2, 12]: 100 to 300 µM | Concentration giving statistically significant improvement of NCOR2 splicing [2, 12]: 100 to 300 µM | Effect on cell morphology ([3]; increasing concentration of D6): cell morphology is not affected | Toxicity as assessed by cell morphology [3]: least amount of toxicity | Effect on splicing of other tested transcripts ([4]; control cell lines that do not express toxic r(CAG)exp): does not affect the splicing | Effect on MAPT pre-mRNA splicing ([4]; normal neuroblastoma cell line): more pronounced effect | ΔTm (1 equiv.) [5]: 3 °C | ΔTm (2 equiv.) [5]: 9 °C | Concentration giving statistically significant improvement of NCOR2 mis-splicing ([6]; HD fibroblasts, 48 h): 100 to 300 µM and 50 to 300 µM | Effect on ATP2A1 splicing [6]: most significantly improved ATP2A1 mis-splicing | Effect on nuclear r(CAG)exp foci [7]: does not disrupt the formation of nuclear r(CAG)^exp foci; also recorded: does not significantly affect the number or the intensity of nuclear r(CAG)^exp foci

N=C(N)c1ccc(-c2cc3ccc(C(=N)N)cc3[nH]2)cc1 [DAPI, 4',6-diamidino-2-phenylindole]
Binding stoichiometry to 5’CAG/3’GCC (RNA 5’CAG/3’GCC): stoichiometric amounts | Fold weaker binding to 5’CGG/3’GGC than to 5’CAG/3’GAC ([8]; fluorescence anisotropy): approximately 2.5 fold | Kd ([8]; read-out: Dissociation constant, 5’CGG/3’GGC, direct binding assay): 500 ± 100 nM | Fold weaker binding to 5’CCG/3’GCC than to 5’CAG/3’GAC (RNA 5’CCG/3’GCG; fluorescence anisotropy): ~ 5 fold | Kd (RNA 5’CCG/3’GCG; read-out: Dissociation constant, 5’CCG/3’GCG, direct binding assay): 990 ± 200 nM | Binding stoichiometry to 5’CAG/3’GAC (RNA 5’CAG/3’GAC): stoichiometric amounts | Toxicity as assessed by cell morphology [3]: strongest morphological changes | ΔTm (1 equiv.) [5]: 6 °C | ΔTm (2 equiv.) [5]: 10 °C | Kd [9]: 220 ± 60 nM | Fold weaker binding to 5’CUG/3’GUC than to 5’CAG/3’GAC ([10]; fluorescence anisotropy): approximately 2.5 fold | Kd ([10]; read-out: Dissociation constant, 5’CUG/3’GUC, direct binding assay): 550 ± 200 nM | Binding preference among RNAs [1]: preferentially binds to 5’CAG/3’GAC and 5’CAG/3’GCC | Effect on ATP2A1 splicing [6]: exacerbated splicing abnormalities of ATP2A1 | Kd [11]: > 3000 nM

COc1cccc2c1C(=O)c1c(O)c3c(c(O)c1C2=O)C[C@@](O)(C(C)=O)C[C@@H]3O[C@H]1C[C@H](N)[C@H](O)[C@H](C)O1 [DNM, Daunomycin]
Binding preference among RNAs [1]: prefers to bind 5’CCG/3’GAC

O=C1c2c(O)ccc(O)c2C(=O)c2c(NCCNCCO)ccc(NCCNCCO)c21 [MTX, Mitoxantrone]
Binding preference among RNAs [1]: slight preference for 5’CCG/3’GAC while it discriminates against 5’CUG/3’GCC

Cn1cc(NC(=O)c2cc(NC(=O)CN=C(N)N)cn2C)cc1C(=O)NCCC(=N)N [NTSP, netropsin]
Binding preference among RNAs [1]: slight preference for 5’CCG/3’GUC

CCN(CC)CCCC(C)Nc1c2ccc(Cl)cc2nc2ccc(OC)cc12 (stereo not drawn) [QNC, Quinacrine]
Binding preference among RNAs [1]: prefers to bind 5’CAG/3’GCC

Nc1ccc2cc3ccc(N)cc3nc2c1 [proflavin, Proflavin]
Binding preference among RNAs [1]: little preference for binding to a fully paired RNA or any of the RNAs with 1×1 nucleotide internal loops
